Compound activity: PubChem BioAssay, The Scripps Research Institute Molecular Screening Center
Sampled rows, rich in hits. Any-hit rate of the full collection: about 2.9%.
CHO parental Ca = ATP-evoked calcium signal inhibitors, parental CHO, primary screen, counter-screen for OX1R antagonist project, cell-based, fluorescence, Fluo-8 calcium dye; 330,000 tested, 0.63% active; parental CHO-K1, ATP-induced calcium, Fluo-8 fluorescence; inhibition, % at 5.6 µM;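 active = inhibition above that plate's mean sample inhibition plus 3 SD, cut at about 26% in these data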;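 also: 0% = ATP-challenged DMSO wells and 100% = DMSO wells without ATP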
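Test system: untransfected parental CHO cell line; also added: ATP stimulus; dosing: 5.6 µM, single dose; signal: calcium-sensitive Fluo-8 fluorescence; measure: percent inhibition of ATP-evoked calcium rise, normalized to controls; benchmarks: low control ATP plus DMSO, high control DMSO only; replication: one well per compound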
M1 ag parental = counter-screen for M1 agonists: effect in parental CHO-K1 cells. AID 602248, 2012. 360,000 tested, 0.48% active. Fluo-8 calcium fluorescence; scaled to maximal ATP response, vehicle zero. activation, % at 3 µM; in the data active = activation above about 15%;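 also: untransfected CHO-K1 host cells lacking M1 receptor as counterscreen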
OX1R antag-1 = antagonists of human orexin 1 receptor (OX1R); Orexin/Hypocretin receptor type 1 (Homo sapiens), O43613; OX1R-expressing cells, FRET antagonist read-out; inhibition, % at 6.6 µM; 330,000 tested, 1.8% active; AID 485270, 2010; in the data active = inhibition mostly above about 38%, no sharp cut-off; inactive = mostly below about 40%;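 also: 0% = agonist challenge alone and 100% = reference antagonist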
Target sequence (O43613 whole entry, looked up): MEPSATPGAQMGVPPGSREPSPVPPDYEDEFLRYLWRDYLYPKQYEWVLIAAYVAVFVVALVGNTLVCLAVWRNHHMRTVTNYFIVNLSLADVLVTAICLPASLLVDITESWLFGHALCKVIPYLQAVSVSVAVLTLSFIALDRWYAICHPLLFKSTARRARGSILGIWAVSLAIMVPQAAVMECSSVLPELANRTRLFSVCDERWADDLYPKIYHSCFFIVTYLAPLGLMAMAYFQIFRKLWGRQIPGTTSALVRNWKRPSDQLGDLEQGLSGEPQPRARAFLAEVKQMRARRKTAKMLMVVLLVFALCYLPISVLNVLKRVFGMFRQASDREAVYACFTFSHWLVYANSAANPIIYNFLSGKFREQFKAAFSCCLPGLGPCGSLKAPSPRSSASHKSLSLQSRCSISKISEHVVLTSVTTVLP
CHO-K1 Ca antag = counter-screen for M1 antagonists: effect in parental CHO-K1 cells; ATP-induced calcium, Fluo-8 fluorescence; inhibition, % at 3 µM; 360,000 tested, 0.6% active;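 active = inhibition above a per-plate cutoff, the plate's mean sample inhibition plus 3 SD, cut at about 24% in these data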;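 also: 0% = DMSO plus EC80 ATP and 100% = DMSO alone without ATP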
OX1R antag-2 = OX1R (HCRTR1) antagonists, primary screen, fluorescence, CHO/OX1R cells, Fluo-8 calcium, orexin A. Orexin/Hypocretin receptor type 1 (Homo sapiens), O43613. Fluo-8 calcium fluorescence. inhibition, % at 5 µM. 330,000 tested, 0.43% active;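 active = inhibition above its plate's threshold, mean inhibition of all tested compounds on the plate plus 3 SD, cut at about 37% in these data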;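 also: 0% = orexin A challenge wells and 100% = SB-334867-A antagonist wells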
CHO-K1 Ca PAM = nonselective calcium activators in parental CHO-K1 cells, primary screen, counter-screen for M1 PAM project, cell-based, Fluo-8 calcium fluorescence, full deck, 1536-well; ATP EC20; 0% at ATP EC20, 100% at ATP max; activation, % at 3 µM; 360,000 tested, 0.02% active; AID 602247, 2012;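 active = activation above the run cutoff, the mean activation of all test compounds plus 3 SD, cut at about 40% in these data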;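 also: peak over basal fluorescence ratio in a 140 s read after ATP addition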
* hit, by the source's call; / = no result shown.

SMILES	CHO parental Ca	M1 ag parental	OX1R antag-1	CHO-K1 Ca antag	OX1R antag-2	CHO-K1 Ca PAM
O=C(Nc1nc2cc3c(cc2s1)OCCO3)c1cccs1	7.4	3.8	65.6*	-10.6	12.0	12.2
Cc1ccc(-n2c(-c3cccnc3)n[nH]c2=S)c(C)c1	-12.4	-0.2	10.7	26.3*	0.8	-6.5
N#Cc1ccsc1NC(=O)CN(Cc1ccccc1)Cc1ccccc1	-50.9	0.9	13.2	-19.1	-36.9	44.5*
Cc1ccc(C(=O)NC2CCCc3c2cnn3-c2ccc(F)cc2F)cn1 (stereo unspecified)	38.3*	9.2	5.8	18.0	11.8	-4.4
COc1cc2c(c(OC)c1OC)C(=O)C(=Cc1ccccc1)O2	/	0.6	/	-9.9	/	27.1
Cc1ccc(S(=O)(=O)NCCNS(=O)(=O)c2ccccc2Br)cc1	-6.7	0.1	10.6	-10.1	-9.3	6.5
Cc1ccc(N(C)S(=O)(=O)c2cccc(C(=O)NCCCN3CCCC3=O)c2)cc1	-19.4	0.4	-2.4	1.6	-15.5	-9.9
CCCOc1ccc(C(=O)NNC(=S)NC(=O)c2ccccc2)cc1	56.0*	105.0*	0.2	42.2*	77.8*	-39.2
NS(=O)(=O)c1ccc(NC(=O)COC(=O)C2CC(=O)N(Cc3ccccc3)C2)cc1 (stereo unspecified)	-6.3	-0.7	8.9	-19.4	-8.4	3.9
CC(C)(C)OC(=O)CNC(=O)c1nc[nH]c1C(=O)NCc1ccc(CNC(=O)OC(C)(C)C)cc1	3.5	12.0	9.1	16.9	-2.7	-18.8
C=CCN(CC=C)S(=O)(=O)c1ccc(NC(=S)NC(=O)/C=C/c2ccc(C)cc2)cc1	35.8*	0.1	16.4	10.6	-7.0	-10.4
COc1cc(F)ccc1-c1csc(C(C)(O)c2ccc(F)c(F)c2)n1 (stereo unspecified)	/	-0.7	/	4.2	/	-10.0
O=[N+]([O-])c1ccc(-c2nnc(CNC3CCCC3)o2)cc1	-7.4	0.3	63.4*	-7.6	-16.7	15.2
CCOC(=O)N1CCN(C(=O)COC(=O)c2ccc([N+](=O)[O-])cc2Cl)CC1	/	0.2	/	5.7	/	6.4
CNC(=S)N1CCN(c2ccc(Cl)c(Cl)c2)CC1	-3.4	16.9*	21.1	3.6	12.5	-1.1
CC1CN(C(=O)COC(=O)CSc2ccc(C(N)=O)cc2[N+](=O)[O-])CC(C)O1 (stereo unspecified)	-17.4	0.1	72.7*	2.4	-2.6	-3.0
COCCNC(=O)CCC(=O)NNc1nc2ccccc2c2nc(-c3ccccc3)nn12	-3.4	1.1	71.8*	-4.1	6.0	21.3
O=C(NCCO)/C(=C\c1ccc([N+](=O)[O-])o1)NC(=O)c1ccccc1	-14.3	-0.3	64.8*	15.3	-14.9	-8.1
Cc1ccsc1/C=N/Nc1nc(=O)[nH]nc1C	-11.9	0.1	10.2	-1.6	-0.2	7.2
N#Cc1cc(C(=O)c2ccccc2O)cn(-c2nccs2)c1=O	30.8	72.2*	8.5	24.5*	39.9	-4.0
Cc1ccc(C)c(S(=O)(=O)N2CCCC2CNC(=O)C(=O)NCCc2ccco2)c1 (stereo unspecified)	-14.6	4.3	58.0*	-4.9	11.4	13.7
CCOc1ccc(NC(=O)c2ccc(CN3CCc4ccccc4C3)cc2)cc1	-12.0	0.2	-9.9	26.6*	-21.7	-24.7
NC(=O)c1oc2ccccc2c1NC(=O)c1ccc([N+](=O)[O-])o1	3.8	2.0	48.1*	10.5	-14.5	-5.1
CCCCNS(=O)(=O)c1ccc2nc(SCC(=O)Nc3sccc3C#N)[nH]c2c1	46.5*	6.1	76.1*	8.2	54.5*	11.6
COc1ccc(C(=O)N2CCN(S(=O)(=O)c3ccc(F)cc3)CC2)cc1OC	-1.8	20.2*	8.0	9.0	-16.9	6.7
SMILES	CHO parental Ca	M1 ag parental	OX1R antag-1	CHO-K1 Ca antag	OX1R antag-2	CHO-K1 Ca PAM
Cc1c(C(=O)OCC(=O)Nc2ccc(S(N)(=O)=O)cc2)oc2c1ccc1ccccc12	40.9*	9.0	22.2	-4.7	4.5	4.4
CCOC(=O)C1=C(C)N(C[C@@H]2CC[C@@H](Cc3ccc(-c4ccccc4)cc3)O2)C(=O)NC1c1ccc(-c2ccccc2)cc1 (stereo partly specified)	2.4	1.2	6.3	-5.3	6.3	12.7
CC(CS(=O)(=O)c1ccc2c(c1)NC(=O)CS2)C(=O)N1CCN(c2cccc(Cl)c2)CC1 (stereo unspecified)	-19.0	5.1	17.3	-5.6	23.2	-10.8
COc1ccc(S(=O)(=O)Cc2ccc(C(=O)NCCCN3CCc4ccccc4C3)o2)cc1	-26.2	0.5	7.6	-5.6	-40.8	30.1
CCOc1ccc(S(=O)(=O)N2CCN(c3ccc(C)cc3C)CC2)cc1	26.7*	-0.1	8.9	2.2	-18.2	15.3
O=Cc1c[nH]c2ncccc12	-4.7	-0.5	4.3	7.0	-13.4	2.5
CCS(=O)(=O)c1ncc(Cl)c(C(=O)Nc2ccc(S(=O)(=O)N3CCC(C)CC3)cc2)n1	40.9*	-1.3	46.5*	10.6	24.5	-12.7
COc1ccc([C@H]2CC(=O)C=C(c3ccc(C(=O)O)cc3)C2)cc1OC	-19.5	0.9	28.5	-15.6	-16.7	17.1
O=C(COC(=O)C1CC2C=CC1C2)NCCc1ccccc1 (stereo unspecified)	10.4	-0.2	15.8	4.2	1.7	-10.6
CCC1(CC)NC(=O)N(CC(=O)Nc2ccc(OCc3ccccc3)cc2)C1=O	-5.0	2.0	8.9	-11.4	16.0	15.5
CC(C)(C)OC(=O)NCCCCCNC(=O)c1nc[nH]c1C(=O)NCCCCCNC(=O)OC(C)(C)C	-9.4	10.8	10.8	17.5	-4.8	-21.8
COc1cc(F)ccc1S(=O)(=O)N1CCN(Cc2ccccc2)CC1	-9.2	1.1	0.7	-6.2	-31.3	13.3
CN(C)c1ccc(N=Nc2ccccc2C(=O)OCC(=O)N2CCCCCC2)cc1	29.2*	4.9	6.4	-3.1	-13.6	15.8
CCOc1ccccc1OCCCC(=O)N1CCN(S(=O)(=O)c2cc(F)ccc2F)CC1	/	-0.2	/	28.4*	/	-18.2
COC(=O)c1ccc(C)c(NC(=O)CCn2[nH]c(=O)ccc2=O)c1	-6.4	0.3	20.8	-10.8	-14.3	19.0
CC(C)CC1OC(C)CC2=C1C(=O)OC(C)(C)O2 (stereo unspecified)	/	0.0	/	-10.1	/	10.1
O=C(/C=C/c1ccc([N+](=O)[O-])cc1)NCc1ccccn1	-5.8	-0.5	75.0*	-3.6	-1.5	15.0
CNc1ccc(S(=O)(=O)NCC(=O)OC(C)C(=O)N(C)Cc2ccccc2)cc1[N+](=O)[O-] (stereo unspecified)	-9.3	1.5	19.9	-12.0	-18.0	4.6
CCN(CC)C(=O)Cn1c(=O)n(-c2ccccc2)c(=O)c2sccc21	-1.3	-0.1	15.3	-13.0	-12.7	14.4
